# Measurements gathered from unrelated publications.
Structure (SMILES),assay,system,setting,endpoint,result
COc1ccccc1-c1nc(N2CCC(c3ccccn3)C2)c2ccccc2n1 (stereo not shown),metabolic stability,"human, liver microsomes",,microsomal CLint,69 µL/min/mg
CC(C)CCN(c1ccc(F)cc1)c1c(-c2ccccn2)nc2ccccn12,metabolic stability,"rat, hepatocytes",,hepatocyte CLint,> 300 µL/min/10⁶ cells
c1ccc(C2CCN(c3nc(-c4ccn[nH]4)nc4ccccc34)C2)nc1 (stereo not shown),metabolic stability,"human, liver microsomes",,microsomal CLint,46 µL/min/mg
COc1ccc2nc(-c3ccccn3)c(N(C)c3ccc(F)cc3)n2c1,metabolic stability,"rat, hepatocytes",,hepatocyte CLint,> 300 µL/min/10⁶ cells
c1ccc(-c2nc(NCc3ccco3)c3ccccc3n2)nc1,metabolic stability,"human, liver microsomes",,microsomal CLint,71 µL/min/mg
CCNCCCNC/C=C\CNCCCNCC,,"human, plasma","intravenous, 200 mg, patients, infusion",clearance,3140 mL/min
CCOC(=O)C1=C(C)N/C(=C/c2cc(C)n(Cc3ccc(C(F)(F)F)cc3)c2C)C1=O,HPLC,,pH 7.4,chromatographic logD,3.5
c1ccc(-c2nc(N3CCc4ncccc4C3)c3ccccc3n2)nc1,metabolic stability,"human, liver microsomes",,microsomal CLint,71 µL/min/mg
Fc1ccc(Nc2c(-c3ncccc3F)nc3ccccn23)cc1,metabolic stability,"rat, hepatocytes",,hepatocyte CLint,100 µL/min/10⁶ cells
CS(=O)(=O)CCC#N,,"human, plasma","oral, 1000 mg, single dose, fasted",CL/F,0.233 mL/min/kg
COc1cc(OC)cc(-c2c(-c3ccccn3)nc3n2CCC3)c1,metabolic stability,"rat, hepatocytes",,hepatocyte CLint,> 300 µL/min/10⁶ cells
COc1cc(C(=O)NC2CCN(C)CC2)c(F)cc1Nc1ncc(C(F)(F)F)c(Oc2cccc3c2C(=O)N(C)C3)n1,,"human, plasma","oral, 100 mg, multiple doses, once daily, patients",CL/F,10.4 L/h
Fc1ccc(Nc2c(-c3ccccn3)nc3ccccn23)nc1,metabolic stability,"rat, hepatocytes",,hepatocyte CLint,18 µL/min/10⁶ cells
C[C@H](C(=O)N[C@@H]1COc2ccccc2[C@H]1S(C)(=O)=O)c1ccc(F)cc1,metabolic stability,"rat, liver microsomes",1 µM,microsomal CLint,55 µL/min/mg
Cc1ccc(C(=O)N(CCCN)[C@@H](c2oc3cc(Cl)ccc3c(=O)c2Cc2ccccc2)C(C)C)cc1,,"human, plasma","intravenous, 6 mg/m², single dose, patients, infusion",clearance,23.6 mL/min
c1ccc(-c2nc(NCCn3ccnc3)c3ccccc3n2)nc1,metabolic stability,"human, liver microsomes",,microsomal CLint,36 µL/min/mg
OC[C@H]1O[C@@H](c2ccc(Cl)c(Cc3ccc(O[C@H]4CCOC4)cc3)c2)[C@H](O)[C@@H](O)[C@@H]1O,,"human, urine","oral, 100 mg, single dose",renal clearance,15 mL/min
N#CC1CCCN(c2nc(-c3ccccn3)nc3ccccc23)C1 (stereo not shown),metabolic stability,"human, liver microsomes",,microsomal CLint,48 µL/min/mg
Cc1c(C(=O)NN2CCCC(O)C2)nc(-c2ccc(Cl)cc2Cl)n1-c1ccc(OS(=O)(=O)CCC(F)(F)F)cc1 (stereo not shown),shake flask,aqueous buffer,pH 7.4,logD,3.8
c1ccc(-c2nc(NCCn3cnc4ccccc43)c3ccccc3n2)nc1,metabolic stability,"human, liver microsomes",,microsomal CLint,150 µL/min/mg
CC(C)(C)[Si](C)(C)OCCCN(c1ccc(F)cc1)c1c(-c2ccccn2)nc2ccccn12,metabolic stability,"rat, hepatocytes",,hepatocyte CLint,42 µL/min/10⁶ cells
c1cnc2ccc(Nc3nc(NC4CC4)c4nc[nH]c4n3)cc2c1,,"human, plasma","oral, 200 mg/m², patients",CL/F,80.9 L/h
CCOC(=O)C1=C(C)N/C(=C/c2cc(C)n(-c3ccc(N4CCOCC4)cc3)c2C)C1=O,HPLC,,pH 7.4,chromatographic logD,2.8
OC[C@H]1O[C@@H](c2ccc(Cl)c(Cc3ccc(O[C@H]4CCOC4)cc3)c2)[C@H](O)[C@@H](O)[C@@H]1O,,"human, plasma","oral, multiple doses, steady state",CL/F,8.99 L/h
COc1cccnc1-c1nc2ccccn2c1N(C)c1ccc(F)cc1,metabolic stability,"rat, hepatocytes",,hepatocyte CLint,> 300 µL/min/10⁶ cells
O=C1C2N=CN3C(NCc4c(F)ccc5c4CCO5)=NC=C(c4cnc(C(F)(F)F)cc4CN1CC(F)F)C23 (stereo not shown),metabolic stability,"rat, liver microsomes","100 µM, 30 min",scaled CLint,20 mL/min/kg
c1ccc(-c2nc(N3CCCCCC3)c3ccccc3n2)nc1,metabolic stability,"human, liver microsomes",,microsomal CLint,190 µL/min/mg
Fc1ccc(Nc2c(-c3cc(Cl)ccn3)nc3ccccn23)cc1,metabolic stability,"rat, hepatocytes",,hepatocyte CLint,> 300 µL/min/10⁶ cells
